Source: ChEMBL document CHEMBL3526115, “Differences in the pharmacokinetics of 4-amino-3-chlorophenyl hydrogen sulfate, a metabolite of resatorvid, in rats and dogs” (Drug Metab Dispos, 2012)

Tests used:
[1] = Ratio of drug level in kidney to plasma in Crj:CD(SD)IGS rat at 0.25 mg/hr, iv administered as continuous infusion by HPLC-based liquid scintillation counting analysis; format: ADME, organism-based
Summary of the method: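 Rats received [14C]M-III in saline by continuous jugular-vein infusion for 4 h (0.5 mg/rat/h per methods; 0.25 mg/h in legend), then aortic blood and kidneys were collected. Dogs received a 0.5 mg/kg iv bolus, with blood and kidneys (cortex and medulla separated) collected at 24 h. 14C was measured in tissue homogenates and plasma as a tissue/plasma ratio. Rat n = 3, dog n = 2.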

[2] = test system: Rattus norvegicus; test: Intrinsic total body clearance in Crj:CD(SD)IGS rat at 0.125 mg/hr, iv administered as continuous infusion by HPLC based liquid scintillation counting analysis in presence of 31 mg/hr/kg probenecid; format: ADME, organism-based; details: in vivo
Summary of the method: (§1)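 Rats received a continuous iv infusion of [14C]M-III at 0.125 mg/rat/h, with probenecid co-infused at 16, 31 or 62 mg/h/kg or vehicle alone, for 5 h. Arterial plasma was sampled during infusion. CLtot = infusion rate / steady-state plasma M-III (120–180 min). Unbound fraction was measured by ultrafiltration of 5-h plasma (10,000 MWCO, 1500g, 37°C, 10 min). CLint = CLtot / unbound ratio.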

[3] = In vivo plasma protein binding in Crj:CD(SD)IGS rat at 0.125 mg/hr, iv administered as continuous infusion by ultrafiltration method in presence of 31 mg/hr/kg probenecid; format: ADME, organism-based; details: with probenecid 31 mg/hr/kg, read-out: PPB (converted); summary of the method: as §1
[4] = test system: Plasma; test: Plasma concentration in Crj:CD(SD)IGS rat at 0.125 mg/hr, iv administered as continuous infusion by HPLC based liquid scintillation counting analysis; format: ADME, organism-based; details: in vivo
Summary of the method: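 Rats were continuously infused iv with [14C]M-III at 0.125 mg/rat/h, plus probenecid (4.7, 9.4, 18.6 mg/rat/h) or vehicle. Femoral-artery blood was taken at 0.5, 1, 2, 3 and 4 h, with terminal aortic blood at 5 h. Plasma radioactivity was measured, with probenecid quantified by HPLC-UV at 240 nm against spiked-plasma calibration from 0.1 to 100 µg/ml.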

[5] = Apparent volume of distribution in Crj:CD(SD)IGS rat at 0.5 mg/kg, iv administered as bolus dose by HPLC-based liquid scintillation counting analysis; format: ADME, organism-based; parameters: dose 0.5 mg/kg, route intravenous; details: in vivo, read-out: Vd(app)
Summary of the method: (§2)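 [14C]M-III in saline given as a single iv bolus at 0.5 mg/kg to male rats (tail-vein blood, 5 min–24 h) or male beagle dogs (cephalic-vein blood, 5 min–168 h). Heparinized plasma counted for radioactivity; M-III quantified by HPLC with fraction collection and liquid scintillation counting. C5 min read directly; terminal t1/2 by linear regression, kel = ln2/t1/2, Vd = dose/back-extrapolated C0, CLtot = dose/AUCinf. Mean ± S.D., n = 3.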

[6] = Elimination rate constant in Beagle dog at 0.5 mg/kg, iv administered as bolus dose by HPLC-based liquid scintillation counting analysis; format: ADME, organism-based, Canis lupus familiaris; parameters: dose 0.5 mg/kg, route intravenous; details: in vivo; summary of the method: as §2
[7] = Apparent volume of distribution in Beagle dog at 0.5 mg/kg, iv administered as bolus dose by HPLC-based liquid scintillation counting analysis; format: ADME, organism-based, Canis lupus familiaris; parameters: dose 0.5 mg/kg, route intravenous; details: in vivo, read-out: Vd(app); summary of the method: as §2
[8] = In vitro plasma protein binding in dog at 50 ug/ml by ultrafiltration method; format: ADME, cell-free, Canis lupus familiaris; details: read-out: PPB (converted)
Summary of the method: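 [14C]M-III in saline was added to rat or dog plasma at final 0.5, 5 and 50 µg/ml. Plasma was ultrafiltered by centrifugation at 1500g and 37°C for 10 min, and 14C was measured in plasma and filtrate. Mean ± S.D., n = 3.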

[9] = Elimination rate constant in Crj:CD(SD)IGS rat at 0.5 mg/kg, iv administered as bolus dose by HPLC-based liquid scintillation counting analysis; format: ADME, organism-based; parameters: dose 0.5 mg/kg, route intravenous; details: in vivo; summary of the method: as §2
[10] = test system: Rattus norvegicus; test: Unbound renal clearance in Crj:CD(SD)IGS rat at 0.5 mg/kg, iv administered as bolus dose measured from 0 to 24 hrs by HPLC-based liquid scintillation counting analysis; format: ADME, organism-based, Kidney; parameters: dose 0.5 mg/kg, route intravenous; details: in vivo
Summary of the method: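 Male Crj:CD(SD)IGS rats received [14C]M-III in saline as an IV bolus at 0.5 mg–2.6 MBq/kg. Urine was collected in metabolic cages over 0–24 h. M-III in urine was taken as total urinary 14C times the M-III fraction, measured by direct HPLC, 1-min fraction collection and scintillation counting. CLrenal = urinary M-III / AUC. Unbound CLrenal = CLrenal / free fraction, from in vivo ultrafiltration binding. n = 3.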

Kp [1]: 3.5 | CL [2]: 11.9 mL/min/kg | fraction unbound [3]: 0.197 | Cp [4]: 600 ng/mL | Vd [5]: 0.14 L/kg | k el [6]: 1.68e-06 s⁻¹ | Vd [7]: 0.0989 L/kg | fraction unbound at 50 ug/ml [8]: 0.154 | k el [9]: 5.11e-05 s⁻¹ | CL free [10]: 96.3 mL/min/kg
SMILES: N[14c]1[14cH][14cH][14c](OS(=O)(=O)O)[14cH][14c]1Cl
